Measured values published in ChEMBL document CHEMBL4765386, “Discovery of tertiary amide derivatives incorporating benzothiazole moiety as anti-gastric cancer agents in vitro via inhibiting tubulin polymerization and activating the Hippo signaling pathway” (Eur J Med Chem, 2020).
Calls of active or inactive are those of the source. No cut-off for these calls is given here.

How the values were obtained:
MGC-803 [1] = assay: Induction of apoptosis in human MGC-803 cells assessed as downregulation of c-IAP2 at 20 to 60 nM incubated for 48 hrs by Western blot analysis; format: functional, cell-based; details: dose 20-60 nM
Summary of the method: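 Western blot on MGC-803 and SGC-7901 cells given 20, 40 and 60 nM compound or DMSO for 48 h. Denatured lysates were run on SDS-PAGE and transferred to PVDF, then probed with primary and secondary antibodies to detect apoptosis-related proteins.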

MGC-803 [2] = assay: Induction of cell cycle arrest in human MGC-803 cells assessed as increase in G2/M phase accumulation incubated for 24 hrs by PI staining based flow cytometry analysis; format: functional; details: dose 20-60 nM
Summary of the method: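 Cells in RPMI-1640/10% FBS at 37 °C, 5% CO2, exposed to 20, 40 and 60 nM for 24 h before flow cytometric cell-cycle distribution analysis.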

[3] = Inhibition of pig brain tubulin polymerization in presence of GTP by spectrophotometric method; design: species or system Sus scrofa
Summary of the method: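 Tubulin purified from pig brain by three temperature-dependent assembly/disassembly cycles in PIPES pH 6.5 (100 mM), 1.0 mM MgSO4, 2.0 mM EGTA, 1.0 mM GTP, 1.0 mM 2-mercaptoethanol, then phosphocellulose chromatography. Protein mixed with compound in PEM buffer with 1 mM GTP and 5% glycerol.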

SGC-7901 = assay: Displacement of EBI from beta-tubulin in human SGC-7901 cells assessed as reduction in tubulin adduct formation incubated for 2 hrs followed by EBI addition and measured after 2 hrs by Western blot analysis; format: cell-based; details: dose 0.25-2.5 µM, time 4.0 hrs
Summary of the method: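 EBI competition assay. […] EBI was then added at […] as printed for another 2 h. Harvested cells were immunoblotted with anti-β-tubulin antibody to detect β-tubulin and the alkylated β-tubulin adduct.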

MGC-803 [4] = assay: Activation of Hippo signaling pathway in human […] cells assessed as decrease in Bcl-2 expression incubated for 48 hrs by Western blot analysis; format: cell-based; details: filed as activator, dose 20-60 nM
Summary of the method: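 Western blot on gastric cancer cells exposed to compound or DMSO at 20, 40 and 60 nM for 48 h. Cells were lysed, then the denatured lysates were separated by SDS-PAGE and transferred to PVDF. Membranes were blocked and probed with primary and then secondary antibodies. Hippo pathway proteins were detected.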

- IC50 [3]: 1.9 µM
SMILES: COc1ccc(CN(C(=O)CSc2nc3ccccc3s2)c2cc(OC)c(OC)c(OC)c2)cc1O
- Activity (MGC-803 [1]): Active
- Activity (MGC-803 [2]): Dose-dependent effect
- inhibition (SGC-7901): Dose-dependent effect
- Activity (MGC-803 [4]): Dose-dependent effect
